Active and inactive are the calls of the source. The calls are words filed in the database; no cut-off is given here.
Experiments:
[1] = test system: Mus musculus; assay: Effect on morphine-dependence in CD1 mouse assessed as decrease in naloxone-precipitated jumping at 0.025 mg/kg, ip administered chronically 15 mins prior to each morphine challenge relative to vehicle-treated control; format: functional, organism-based; set-up: dose 0.025 mg/kg
Outline: (§1)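 Acquisition of morphine dependence in mice, tested with repeated ip dosing (racemate 0.05 mg/kg, enantiomers 0.025 mg/kg). Withdrawal was precipitated by naloxone. Scored signs were jumping frequency and somatic signs (rearing, forepaw tremors, teeth chatter). Groups were compared with vehicle and with the morphine group.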

[2] = test system: Mus musculus; assay: Effect on morphine-dependence in CD1 mouse assessed as decrease in naloxone-precipitated jumping at 0.025 mg/kg, ip administered acutely 15 mins prior to naloxone challenge relative to vehicle-treated control; format: functional, organism-based; set-up: dose 0.025 mg/kg
Outline: as §1, with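 “Expression” for “Acquisition”, “a single acute” for “repeated”, “dose” for “dosing”, “naloxone in control and morphine-treated mice.” for “naloxone.”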

[3] = molecular target: T1, Alpha-2B adrenergic receptor (Homo sapiens, UniProt P18089); assay: Displacement of [3H]RX821002 from human alpha2B adrenoceptor expressed in CHO cells after 30 mins by scintillation counting; format: cell-based
T1 sequence (P18089 whole entry): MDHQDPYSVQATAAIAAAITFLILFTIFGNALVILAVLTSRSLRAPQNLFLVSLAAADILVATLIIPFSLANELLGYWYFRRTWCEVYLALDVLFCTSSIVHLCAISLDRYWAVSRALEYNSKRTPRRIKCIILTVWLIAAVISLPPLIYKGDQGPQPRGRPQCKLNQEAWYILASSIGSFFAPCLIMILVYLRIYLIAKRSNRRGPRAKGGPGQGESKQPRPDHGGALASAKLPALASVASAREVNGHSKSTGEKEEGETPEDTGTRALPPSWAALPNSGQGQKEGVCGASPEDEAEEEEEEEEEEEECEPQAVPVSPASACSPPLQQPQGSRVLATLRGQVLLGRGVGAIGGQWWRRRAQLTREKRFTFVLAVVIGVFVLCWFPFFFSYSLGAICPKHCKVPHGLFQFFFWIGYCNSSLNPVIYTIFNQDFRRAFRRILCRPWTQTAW
Outline: (§2)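 Binding and functional assays run on CHO cells expressing recombinant human α2-AR subtypes. Functional read-outs are agonist potency (pEC50) with intrinsic activity (ia), or antagonist pKb. Affinity is reported as pKi. Values are means ± SEMs of 3–6 separate experiments.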

[4] = test system: Mus musculus; assay: Effect on morphine-dependence in CD1 mouse assessed as decrease in naloxone-precipitated rearing at 0.025 mg/kg, ip administered chronically 15 mins prior to each morphine challenge relative to vehicle-treated control; format: functional, organism-based; set-up: dose 0.025 mg/kg; outline: as §1
[5] = molecular target: T2, Alpha-2C adrenergic receptor (Homo sapiens, UniProt P18825); assay: Displacement of [3H]RX821002 from human alpha2C adrenoceptor expressed in CHO cells after 30 mins by scintillation counting; format: cell-based; outline: as §2
T2 sequence (P18825 whole entry): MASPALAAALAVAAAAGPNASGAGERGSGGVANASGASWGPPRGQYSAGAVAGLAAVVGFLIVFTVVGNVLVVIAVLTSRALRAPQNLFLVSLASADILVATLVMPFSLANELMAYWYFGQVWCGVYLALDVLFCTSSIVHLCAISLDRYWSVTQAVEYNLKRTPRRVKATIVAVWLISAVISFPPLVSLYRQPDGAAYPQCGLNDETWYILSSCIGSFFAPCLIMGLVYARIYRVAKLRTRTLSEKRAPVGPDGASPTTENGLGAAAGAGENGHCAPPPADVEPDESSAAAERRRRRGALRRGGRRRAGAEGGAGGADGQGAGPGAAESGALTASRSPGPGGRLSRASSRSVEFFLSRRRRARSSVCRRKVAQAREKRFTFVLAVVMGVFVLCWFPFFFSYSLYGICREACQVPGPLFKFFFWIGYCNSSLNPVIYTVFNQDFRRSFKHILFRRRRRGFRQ

[6] = molecular target: T3, 5-hydroxytryptamine receptor 1A (Homo sapiens, UniProt P08908); assay: Displacement of [3H]8-OH-DPAT from human 5HT1A receptor expressed in HeLa cells after 30 mins; format: cell-based
T3 sequence (P08908 whole entry): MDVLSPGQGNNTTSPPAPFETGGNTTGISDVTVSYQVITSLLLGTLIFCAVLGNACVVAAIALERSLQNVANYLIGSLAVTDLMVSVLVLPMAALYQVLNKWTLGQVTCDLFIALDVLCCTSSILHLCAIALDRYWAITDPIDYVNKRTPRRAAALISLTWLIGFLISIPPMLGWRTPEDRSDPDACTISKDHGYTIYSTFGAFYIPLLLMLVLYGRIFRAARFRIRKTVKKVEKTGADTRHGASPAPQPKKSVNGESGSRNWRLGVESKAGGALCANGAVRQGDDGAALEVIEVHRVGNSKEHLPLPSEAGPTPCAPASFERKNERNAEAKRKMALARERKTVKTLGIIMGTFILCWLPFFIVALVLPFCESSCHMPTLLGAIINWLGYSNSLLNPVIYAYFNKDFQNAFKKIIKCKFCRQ
Outline: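 pKi is derived from displacement of [3H]-8-OH-DPAT binding at human cloned 5-HT1A receptor. Values are means ± SEMs of 3–6 separate experiments.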

[7] = test system: Mus musculus; assay: Antidepressant activity in CD1 mouse assessed as decrease in immobility time at 0.025 mg/kg, ip administered 15 mins prior to coadministration with yohimbine measured after 15 mins by forced swim test relative to vehicle-treated control; format: functional, organism-based; set-up: dose 0.025 mg/kg
Outline: (§3)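 Forced swimming test in mice using 0.025 mg/kg ip test dose. It was combined with the 5-HT1A antagonist WAY 100635 (0.1 mg/kg, sc) or with the α2 antagonist yohimbine (1.250 mg/kg, ip). Each antagonist was also given alone. Immobility time is the read-out, given as means ± SEMs of 7–8 animals.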

[8] = test system: Mus musculus; assay: Effect on morphine-dependence in CD1 mouse assessed as decrease in naloxone-precipitated forepaw tremors at 0.025 mg/kg, ip administered acutely 15 mins prior to naloxone challenge relative to vehicle-treated control; format: functional, organism-based; set-up: dose 0.025 mg/kg
Outline: as §1, with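 “Expression” for “Acquisition”, “a single acute” for “repeated”, “dose” for “dosing”, “naloxone in control and morphine-treated mice.” for “naloxone.”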

[9] = test system: Mus musculus; assay: Effect on morphine-dependence in CD1 mouse assessed as decrease in naloxone-precipitated rearing at 0.025 mg/kg, ip administered acutely 15 mins prior to naloxone challenge relative to vehicle-treated control; format: functional, organism-based; set-up: dose 0.025 mg/kg
Outline: as §1, with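 “Expression” for “Acquisition”, “a single acute” for “repeated”, “dose” for “dosing”, “naloxone in control and morphine-treated mice.” for “naloxone.”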

[10] = test system: Mus musculus; assay: Effect on morphine-dependence in CD1 mouse assessed as decrease in naloxone-precipitated teeth chatter at 0.025 mg/kg, ip administered acutely 15 mins prior to naloxone challenge relative to vehicle-treated control; format: functional, organism-based; set-up: dose 0.025 mg/kg
Outline: as §1, with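 “Expression” for “Acquisition”, “a single acute” for “repeated”, “dose” for “dosing”, “naloxone in control and morphine-treated mice.” for “naloxone.”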

[11] = molecular target: T1, Alpha-2B adrenergic receptor; assay: Agonist activity at human alpha2B adrenoceptor expressed in CHO cells assessed as extracellular acidification measured after 4 mins by cytosensor microphysiometric analysis
[12] = molecular target: T4, Alpha-2C adrenergic receptor (Homo sapiens) (UniProt P18825); assay: Agonist activity at human alpha2C adrenoceptor expressed in CHO cells assessed as extracellular acidification measured after 4 mins by cytosensor microphysiometric analysis relative to control; format: functional, cell-based; outline: as §2
T4 sequence (whole entry): T2 sequence (P18825 whole entry)

[13] = test system: Mus musculus; assay: Effect on morphine-dependence in CD1 mouse assessed as decrease in naloxone-precipitated forepaw tremors at 0.025 mg/kg, ip administered chronically 15 mins prior to each morphine challenge relative to vehicle-treated control; format: functional, organism-based; set-up: dose 0.025 mg/kg; outline: as §1
[14] = test system: Mus musculus; assay: Effect on morphine-dependence in CD1 mouse assessed as decrease in naloxone-precipitated teeth chatter at 0.025 mg/kg, ip administered chronically 15 mins prior to each morphine challenge relative to vehicle-treated control; format: functional, organism-based; set-up: dose 0.025 mg/kg; outline: as §1
[15] = test system: Mus musculus; assay: Antidepressant activity in CD1 mouse assessed as decrease in immobility time at 0.025 mg/kg, ip administered 30 mins prior to coadministration with WAY100635 measured after 15 mins by forced swim test relative to vehicle-treated control; format: functional, organism-based; set-up: dose 0.025 mg/kg; outline: as §3
[16] = molecular target: T2, Alpha-2C adrenergic receptor; assay: Agonist activity at human alpha2C adrenoceptor expressed in CHO cells assessed as extracellular acidification measured after 4 mins by cytosensor microphysiometric analysis; format: functional, cell-based; outline: as §2
[17] = molecular target: T5, Alpha-2A adrenergic receptor (Homo sapiens, UniProt P08913); assay: Displacement of [3H]RX821002 from human alpha2A adrenoceptor expressed in CHO cells after 30 mins by scintillation counting; format: cell-based; outline: as §2
T5 sequence (P08913 whole entry): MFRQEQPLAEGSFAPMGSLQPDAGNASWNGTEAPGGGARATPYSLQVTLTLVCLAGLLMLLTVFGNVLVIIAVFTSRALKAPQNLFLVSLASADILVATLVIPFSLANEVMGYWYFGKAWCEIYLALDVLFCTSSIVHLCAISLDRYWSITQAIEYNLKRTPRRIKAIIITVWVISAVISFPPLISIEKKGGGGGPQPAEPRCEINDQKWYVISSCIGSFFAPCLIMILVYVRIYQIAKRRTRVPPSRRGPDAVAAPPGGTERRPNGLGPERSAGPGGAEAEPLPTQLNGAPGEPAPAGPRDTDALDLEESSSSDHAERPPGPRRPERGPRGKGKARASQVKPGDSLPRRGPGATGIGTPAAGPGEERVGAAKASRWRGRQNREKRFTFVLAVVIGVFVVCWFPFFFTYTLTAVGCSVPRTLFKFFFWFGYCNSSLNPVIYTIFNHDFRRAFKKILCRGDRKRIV

[18] = test system: Mus musculus; assay: Antidepressant activity in CD1 mouse assessed as decrease in immobility time at 1.25 mg/kg, sc measured after 15 mins by forced swim test relative to vehicle-treated control; format: functional, organism-based; set-up: dose 1.25 mg/kg
[19] = test system: Mus musculus; assay: Antidepressant activity in CD1 mouse assessed as decrease in immobility time at 0.1 mg/kg, sc measured after 15 mins by forced swim test relative to vehicle-treated control; format: functional, organism-based; set-up: dose 0.1 mg/kg
Outline: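 Mouse forced swim test scoring immobility time. The 5-HT1A-R antagonist was given alone at 0.1 mg/kg sc. Groups were compared with vehicle-treated mice, with 7–8 animals per group, and data are shown as means ± SEM.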

[20] = molecular target: T6, 5-hydroxytryptamine receptor 1A (Homo sapiens) (UniProt P08908); conditions: HeLa
T6 sequence (whole entry): T3 sequence (P08908 whole entry)

[21] = molecular target: T7, Alpha-2A adrenergic receptor (Homo sapiens) (UniProt P08913); conditions: CHO
T7 sequence (whole entry): T5 sequence (P08913 whole entry)

[22] = test system: Mus musculus; assay: Antidepressant activity in CD1 mouse assessed as decrease in immobility time at 20 mg/kg, ip after 15 mins by forced swim test relative to vehicle-treated control; format: functional, organism-based; set-up: dose 20 mg/kg
Outline: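 Mouse forced swimming test with immobility time as the read-out. Single ip doses were 0.012, 0.025, 0.05, 0.2 or 0.5 mg/kg, with fluoxetine 20 mg/kg ip as reference. Results are compared against vehicle-treated mice and given as means ± SEMs of 8–9 animals.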

## C[C@@H](Oc1ccccc1CC1CC1)C1=NCCN1
[1]
  Activity: Active
[2]
  Activity: Active
[3]
  Ki: 339 nM
[4]
  Activity: Active
[5]
  Ki: 234 nM
[6]
  Ki: 39.8 nM
[7]
  Activity: inactive
[8]
  Activity: Active
[9]
  Activity: Active
[10]
  Activity: Active
[11]
  EC50: 3980 nM
[12]
  Intrinsic activity: 0.75
[13]
  Activity: Active
[14]
  Activity: Active
[15]
  Activity: inactive
[16]
  EC50: 316 nM
[17]
  Ki: 44.7 nM

## COC(=O)[C@@H]1[C@H]2C[C@H]3c4[nH]c5ccccc5c4CCN3C[C@@H]2CC[C@@H]1O
[18]
  Activity: inactive
[19]
  Activity: inactive

## CC(Oc1c(Cl)cccc1Cl)C1=NCCN1 (configuration not stated) [LOFEXIDINE]
[6]
  Ki: 126 nM

## C=CCc1ccccc1O[C@@H](C)C1=NCCN1
[6]
  Ki: 35.5 nM
[7]
  Activity: inactive
[20]
  pD2: 7.19
[12]
  Intrinsic activity: 0.9
[15]
  Activity: inactive
[21]
  pKb: 7.8

## CNCCC(Oc1ccc(C(F)(F)F)cc1)c1ccccc1 (configuration not stated)
[22]
  Activity: Active
